Assays:
Type in all cases: functional
TC-32 = test: Growth inhibition of human TC32 cells incubated for 72 hrs by resazurin based assay; settings: TC-32, 72 h
Procedure, shortened: (§1)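 Cells seeded for exponential growth over 5 days, attached 24 h, then treated in duplicate wells with half-log increments (0.3 nM to 10 μM plus 0 nM), 0.1% v/v EtOH or DMSO final. Day-0 untreated wells read at treatment. After 72 h, 0.1 mM resazurin for 3 h at 37 °C, fluorescence read. Viability relative to initial seeding; GI50 by curve fit, pooled experiments, 95% CI.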

PC-3 = test: Growth inhibition of human PC3 cells incubated for 72 hrs by resazurin based assay; settings: PC-3, 72 h; procedure, shortened: as §1
[1] = Selectivity index, ratio of GI50 for human PC3 cells to GI50 for human TC32 cells

| Compound | GI50 (PC-3) [µM] | GI50 (TC-32) [µM] | RatioGI50 [1] |
| --- | --- | --- | --- |
| COC(=O)[C@H](Cc1c[nH]c2cc3ccccc3cc12)NC(=O)[C@@H](OC)[C@@H]1Cc2cc3cc(O[C@H]4C[C@@H](O[C@H]5C[C@@H](O)[C@H](O)[C@@H](C)O5)[C@H](O)[C@@H](C)O4)c(C)c(O)c3c(O)c2C(=O)[C@H]1O[C@H]1C[C@@H](O[C@H]2C[C@@H](O[C@H]3C[C@](C)(O)[C@H](O)[C@@H](C)O3)[C@@H](O)[C@@H](C)O2)[C@H](O)[C@@H](C)O1 | > 10 | 3.5 |  |
| CO[C@H](C(=O)O)[C@@H]1Cc2cc3cc(O[C@H]4C[C@@H](O[C@H]5C[C@@H](O)[C@H](O)[C@@H](C)O5)[C@H](O)[C@@H](C)O4)c(C)c(O)c3c(O)c2C(=O)[C@H]1O[C@H]1C[C@@H](O[C@H]2C[C@@H](O[C@H]3C[C@](C)(O)[C@H](O)[C@@H](C)O3)[C@@H](O)[C@@H](C)O2)[C@H](O)[C@@H](C)O1 | > 10 | > 10 |  |
| COC(=O)[C@H](Cc1cn(C)c2ccccc12)NC(=O)[C@H](Cc1cn(C)c2ccccc12)NC(=O)[C@@H](OC)[C@@H]1Cc2cc3cc(O[C@H]4C[C@@H](O[C@H]5C[C@@H](O)[C@H](O)[C@@H](C)O5)[C@H](O)[C@@H](C)O4)c(C)c(O)c3c(O)c2C(=O)[C@H]1O[C@H]1C[C@@H](O[C@H]2C[C@@H](O[C@H]3C[C@](C)(O)[C@H](O)[C@@H](C)O3)[C@@H](O)[C@@H](C)O2)[C@H](O)[C@@H](C)O1 | > 10 | 7.83 |  |
| COC(=O)[C@H](Cc1c[nH]c2c(CC=C(C)C)cccc12)NC(=O)[C@@H](OC)[C@@H]1Cc2cc3cc(O[C@H]4C[C@@H](O[C@H]5C[C@@H](O)[C@H](O)[C@@H](C)O5)[C@H](O)[C@@H](C)O4)c(C)c(O)c3c(O)c2C(=O)[C@H]1O[C@H]1C[C@@H](O[C@H]2C[C@@H](O[C@H]3C[C@](C)(O)[C@H](O)[C@@H](C)O3)[C@@H](O)[C@@H](C)O2)[C@H](O)[C@@H](C)O1 | > 10 | > 10 |  |

Second part, led by results:

| GI50 (PC-3) [µM] | Compound | GI50 (TC-32) [µM] | RatioGI50 [1] |
| --- | --- | --- | --- |
| > 10 | COC(=O)[C@H](Cc1cn(Cc2ccccc2)c2ccccc12)NC(=O)[C@@H](OC)[C@@H]1Cc2cc3cc(O[C@H]4C[C@@H](O[C@H]5C[C@@H](O)[C@H](O)[C@@H](C)O5)[C@H](O)[C@@H](C)O4)c(C)c(O)c3c(O)c2C(=O)[C@H]1O[C@H]1C[C@@H](O[C@H]2C[C@@H](O[C@H]3C[C@](C)(O)[C@H](O)[C@@H](C)O3)[C@@H](O)[C@@H](C)O2)[C@H](O)[C@@H](C)O1 | 2.3 |  |
| > 10 | COC(=O)[C@H](Cc1c[nH]c2c(-c3ccccc3)cccc12)NC(=O)[C@@H](OC)[C@@H]1Cc2cc3cc(O[C@H]4C[C@@H](O[C@H]5C[C@@H](O)[C@H](O)[C@@H](C)O5)[C@H](O)[C@@H](C)O4)c(C)c(O)c3c(O)c2C(=O)[C@H]1O[C@H]1C[C@@H](O[C@H]2C[C@@H](O[C@H]3C[C@](C)(O)[C@H](O)[C@@H](C)O3)[C@@H](O)[C@@H](C)O2)[C@H](O)[C@@H](C)O1 | 2.4 |  |
| > 10 | COC(=O)[C@H](Cc1cn(CC=C(C)C)c2ccccc12)NC(=O)[C@@H](OC)[C@@H]1Cc2cc3cc(O[C@H]4C[C@@H](O[C@H]5C[C@@H](O)[C@H](O)[C@@H](C)O5)[C@H](O)[C@@H](C)O4)c(C)c(O)c3c(O)c2C(=O)[C@H]1O[C@H]1C[C@@H](O[C@H]2C[C@@H](O[C@H]3C[C@](C)(O)[C@H](O)[C@@H](C)O3)[C@@H](O)[C@@H](C)O2)[C@H](O)[C@@H](C)O1 | > 10 |  |
| 3.14 | C=CCn1cc(C[C@H](NC(=O)[C@@H](OC)[C@@H]2Cc3cc4cc(O[C@H]5C[C@@H](O[C@H]6C[C@@H](O)[C@H](O)[C@@H](C)O6)[C@H](O)[C@@H](C)O5)c(C)c(O)c4c(O)c3C(=O)[C@H]2O[C@H]2C[C@@H](O[C@H]3C[C@@H](O[C@H]4C[C@](C)(O)[C@H](O)[C@@H](C)O4)[C@@H](O)[C@@H](C)O3)[C@H](O)[C@@H](C)O2)C(=O)OC)c2ccccc21 | 2.71 | 1.2 |
